Results from different studies.
Target: Proto-oncogene tyrosine-protein kinase Src (SRC, Homo sapiens, UniProt P12931)

| Compound | test | conditions | measurement | result |
| --- | --- | --- | --- | --- |
| Cc1cc(O)c(-c2ccc([C@@H](C)CN(C)C)cc2)c2c1[nH]c(=O)c1sccc12 | enzyme activity, inhibitor | 0.1 µM | inhibition | -1.37% |
| C[C@H]1CC[C@H](n2c3cnccc3c3cnc(Nc4ccc5c(n4)CCN(C(=O)CO)C5)nc32)CC1 | cell-free assay, competition with immobilised ligand | 1 µM | remaining binding | 65% |
| CO[C@@H]1[C@H](N(C)C(=O)c2ccccc2)C[C@H]2O[C@]1(C)n1c3ccccc3c3c4c(c5c6ccccc6n2c5c31)C(=O)NC4 | enzyme activity, inhibitor | 1 µM | inhibition | 31% |
| N#Cc1ccc(NC(=O)Nc2ccccc2)cc1 | cell-free assay, competition with immobilised ligand | 25 µM | remaining binding | 100% |
| C#Cc1cc(-c2cc(Nc3nc(N[C@@H](C)c4ccc(F)cn4)ncc3Cl)n[nH]2)ccc1C=O | enzyme activity, inhibitor | 0.2 µM | inhibition | 37.7% |
| Cc1ccc(NC(=O)c2ccnc(C(F)(F)F)c2)cc1-c1cc(OCCO)nc(N2CCOCC2)c1 | binding, competition with immobilised ligand | 1 µM | remaining binding | 100% |
| COc1ccc2oc(-c3ccc4nc(N)oc4c3)c/c(=N\c3ccccc3NC(=O)CCN)c2c1 | binding | 1 µM | remaining binding | 72% |
| CCCCC(=O)Nc1ccc(-c2ccc3ncn(CCC)c(=O)c3c2)cn1 | binding, competition with immobilised ligand | 0.5 µM | remaining binding | 97% |
| C=CC(=O)N1CCC([C@@H]2CCNc3c(C(N)=O)c(-c4ccc(Oc5ccccc5)cc4)nn32)CC1 | enzyme activity, inhibitor | 1 µM | inhibition | 42% |
| Cc1cc2c(C(N)=O)c(N)n(-c3c(C)ccc(O)c3C)c2nc1C | enzyme activity, inhibitor, TR-FRET | 3.333 µM | inhibition | 100% |
